# From PubChem BioAssay
# The full list was thinned out, with hits kept by preference.
# TLR4 MyD88 comp: inhibitors of human TLR4-MyD88 binding; HeLa CL3-4 TLR4/MyD88 BLA complementation, FRET ratio; inhibition, % at 8.4 µM; 200,000 tested, 0.18% active; in the data active = inhibition above about 25%;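 note: 0% = vehicle and 100% = reference inhibitor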
# Target sequence (O00206 whole entry, looked up): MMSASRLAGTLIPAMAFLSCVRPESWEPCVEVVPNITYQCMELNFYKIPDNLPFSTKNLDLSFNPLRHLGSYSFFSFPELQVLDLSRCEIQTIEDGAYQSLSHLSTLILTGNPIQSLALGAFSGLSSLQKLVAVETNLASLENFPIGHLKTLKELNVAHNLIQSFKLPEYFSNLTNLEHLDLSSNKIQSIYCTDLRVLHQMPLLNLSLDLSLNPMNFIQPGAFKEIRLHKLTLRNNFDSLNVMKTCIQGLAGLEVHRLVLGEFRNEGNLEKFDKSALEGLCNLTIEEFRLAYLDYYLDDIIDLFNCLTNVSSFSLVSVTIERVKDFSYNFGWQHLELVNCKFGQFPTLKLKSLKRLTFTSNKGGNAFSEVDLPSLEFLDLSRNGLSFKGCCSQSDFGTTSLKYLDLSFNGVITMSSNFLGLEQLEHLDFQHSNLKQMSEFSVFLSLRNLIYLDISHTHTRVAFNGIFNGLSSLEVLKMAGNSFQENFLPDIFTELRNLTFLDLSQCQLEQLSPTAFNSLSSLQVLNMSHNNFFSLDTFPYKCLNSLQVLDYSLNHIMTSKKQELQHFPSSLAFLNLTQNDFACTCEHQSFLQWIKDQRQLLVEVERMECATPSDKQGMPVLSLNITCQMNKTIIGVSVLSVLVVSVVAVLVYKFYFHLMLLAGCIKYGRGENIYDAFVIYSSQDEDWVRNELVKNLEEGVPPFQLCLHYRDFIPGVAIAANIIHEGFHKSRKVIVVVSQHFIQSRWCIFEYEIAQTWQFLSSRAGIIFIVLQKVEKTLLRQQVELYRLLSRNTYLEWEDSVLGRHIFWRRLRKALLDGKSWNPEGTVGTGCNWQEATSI
# Target sequence (Q99836 whole entry, looked up): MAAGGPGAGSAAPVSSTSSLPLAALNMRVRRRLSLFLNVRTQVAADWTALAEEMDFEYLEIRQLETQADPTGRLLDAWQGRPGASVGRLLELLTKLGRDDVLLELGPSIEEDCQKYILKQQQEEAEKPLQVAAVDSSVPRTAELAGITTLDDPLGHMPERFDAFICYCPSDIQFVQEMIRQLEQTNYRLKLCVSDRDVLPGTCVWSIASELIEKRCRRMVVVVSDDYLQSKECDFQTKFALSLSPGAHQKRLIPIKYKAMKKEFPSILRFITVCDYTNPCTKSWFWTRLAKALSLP
# NOD2-RIPK2 inh: blocks binding of human NOD2 to RIPK2; 360,000 tested, 0.38% active; inhibition, % at 4.98 µM; CHO BLA complementation NOD2-RIPK2, CCF4 ratio; O43353; in the data active = inhibition above about 21%;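 note: 0% = vehicle only and 100% = reference blocker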
# XBP1 UPR activ: activators of adaptive arm of unfolded protein response (XBP1) | CHO-XBP1 luciferase reporter, IRE1-XBP1 UPR activation, luminescence; percent of tunicamycin response, DMSO as zero | activation, % at 20 µM | 330,000 tested, 0.33% active | AID 463104;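 active = versus positive control, 20 µM dose yields 30% or more activation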;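 note: 100% = tunicamycin at 10 µg/mL and 0% = DMSO only wells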
#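 Material: IRE1-XBP1 luciferase reporter CHO line / Quantity: one thousand reporter cells per well / Buffer or medium: F12 with 10% serum / Compound: 20 µM single concentration, DMSO 1% / Times: 6 h treatment, 37 °C / Detection: Steady-Glo luciferase glow luminescence, 10 min after reagent addition / Benchmarks: tunicamycin high, DMSO low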
# TLR9-MyD88 inh: blocks human TLR9 binding to MyD88; Q9NR96+Q99836; CHO BLA complementation TLR9-MyD88, CCF4 FRET ratio; inhibition, % at 4.98 µM; 340,000 tested, 0.21% active;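 active = inhibition above the mean over all tested compounds plus 3 SD, cut at about 21% in these data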;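 note: 0% = DMSO only wells and 100% = clavulanate BLA inhibitor control wells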
# CHOP inh: inhibitors of CHOP induction in ER stress response; CHO-K1 CHOP-promoter luciferase, tunicamycin-induced, 15-18 h; AID 2732; 220,000 tested, 3.8% active; inhibition, % at 10 µM;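 active = compounds that reduced the stress-induced luciferase reporter signal by more than about 70% of percent inhibition, limit read from the data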;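 note: 0% = tunicamycin plus vehicle and 100% = wells without tunicamycin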
# UPR CHOP act: activators of apoptotic arm of unfolded protein response (CHOP). activation, % at 10 µM. 330,000 tested, 0.34% active. CHO-CHOP luciferase reporter, UPR activation, luminescence; percent of tunicamycin response over DMSO baseline. AID 449763;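 active = at 10 µM dose, activation of 40% or more, normalized to positive control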;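 note: 100% = tunicamycin at 10 µg/mL and 0% = DMSO alone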
#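 Evaluation: % reporter activation, DMSO baseline versus tunicamycin full activation; System: CHO-CHOP luciferase reporter cell line; Input: 500 cells/well; Incubation: 6 h compound treatment, 37 °C; Measured by: Steady-Glo luciferase luminescence; Dosing: one dose, 10 µM in 0.5% DMSO; Buffer or medium: F12 medium, 10% FBS; Benchmarks: positive tunicamycin 10 µg/mL, negative DMSO alone.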
# NOD2-RIPK2 conf: NOD2-RIPK2 interaction inhibition confirmed | shares compounds with NOD2-RIPK2 inh | CHO cells, NOD2-RIPK2 BLA complementation, CCF4 FRET | inhibition, % at 4.98 µM | 1,200 tested, 70% active | AID 624370;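 active = mean inhibition across replicates above a set limit taken from the earlier primary screen, cut at about 21% in these data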;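 note: 0% = DMSO-only wells and the high end = clavulanate BLA-blocked wells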
# BLA counter: hits BLA reporter in NOD2-RIPK2 inhibitor counterscreen | inhibition, % at 4.98 µM | CHO BLA reporter, CCF4 FRET ratio | AID 624371 | shares compounds with NOD2-RIPK2 inh | 1,200 tested, 57% active;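 active = mean inhibition above the low-control mean inhibition plus three low-control SD, cut at about 11% in these data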;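 note: 0% = DMSO only wells and 100% = clavulanate high control wells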
# * marks the source's active call; other numbers are inactive results; x = no result shown.
SMILES,TLR4 MyD88 comp,NOD2-RIPK2 inh,XBP1 UPR activ,TLR9-MyD88 inh,CHOP inh,UPR CHOP act,NOD2-RIPK2 conf,BLA counter
CCCCCNC(=O)C(C1CC1)n1c(=O)c(-c2cc3ccccc3[nH]2)nc2ccccc21 (centres undefined),x,44.8*,x,x,x,x,37.1*,64.0*
Cc1cc(Cl)ccc1OCC(=O)NCCCCc1ccccc1,-8.1,-1.9,-2.4,5.8,-16.1,1.0,x,x
Cc1cccc(C)c1NC(=O)C(c1ccc(C#N)cc1)n1c(=O)c(-c2cc3ccccc3[nH]2)nc2ccccc21 (centres undefined),x,58.1*,x,x,x,x,54.8*,73.5*
N#Cc1ccc(C(C(=O)NCc2ccccc2)n2c(=O)c(-c3cc4ccccc4[nH]3)nc3ccccc32)cc1 (centres undefined),x,57.8*,x,x,x,x,54.0*,72.0*
Cc1nn(C)cc1CN(C)S(=O)(=O)c1cccc([N+](=O)[O-])c1,-7.5,-2.4,-4.6,-6.5,-1.1,-0.9,x,x
COCCN(C(=O)COC(=O)CCC1CCCCC1)c1c(N)n(Cc2ccccc2)c(=O)[nH]c1=O,x,27.6*,x,4.3,x,x,2.5,-1.9
O=S(=O)(c1cnc(Cl)c(Br)c1)N1CCc2ccccc21,x,26.7*,-3.9,11.6,-2.0,-0.9,34.6*,5.1
O=C1CCN2C=Nc3cccc4ccc1c2c34,10.8,22.7*,0.2,16.0,24.1,-1.3,32.2*,38.1*
O=C(NC1CCCCC1)c1cnn2c(C(F)(F)F)cc(-c3ccco3)nc12,-9.4,24.2*,1.1,-3.3,38.9,-0.3,12.2,3.2
C=CCOc1ccc(C(=O)/C=C2/C(=O)Nc3ccccc32)cc1,x,24.6*,5.2,8.5,x,18.5,-0.5,-1.6
CCS(=O)(=O)c1ncc(Cl)c(C(=O)Nc2ccc(S(=O)(=O)N3CCCC(C)C3)cc2)n1 (centres undefined),x,13.5,-10.5,1.8,x,-11.2,x,x
O=C(Nc1ccc2oc(-c3ccccc3Cl)nc2c1)c1ncn[nH]1,-9.2,2.0,8.2,5.0,52.1,8.1,x,x
O=C(Cn1sc2ccccc2c1=O)Nc1ccc(Cl)cc1,x,21.3*,x,5.5,x,x,42.3*,7.5
Cc1ccc(NC(=O)Cn2cnc3ccccc32)cc1C,1.1,1.8,-3.1,-3.0,15.2,-2.1,x,x
CC1CC(C)C(=NNC(N)=O)C(C(O)CC2CCC(=O)NC2=O)C1 (centres undefined),x,25.5*,x,-5.2,x,x,2.4,0.1
Oc1c(Cl)cc(Cl)cc1C1=NNC(c2ccc(Cl)cc2)C1 (centres undefined),-3.6,-15.6,x,-3.0,-30.4,x,x,x
Cc1cc(C)n2nc(C(=O)OCC(=O)N(CC(C)C)C3CCS(=O)(=O)C3)nc2n1 (centres undefined),x,-0.9,-2.0,-3.8,x,-0.6,x,x
CN(C)c1ccc(C=Cc2nccc3ccccc23)cc1,x,75.3*,x,x,x,x,36.8*,46.2*
O=C(CC1C(=O)NCCN1CC(c1ccccc1)c1ccccc1)NC1CC1 (centres undefined),-15.3,-5.0,5.2,-1.1,8.4,-0.4,x,x
CC(=O)NC1CC2CCCC(C1)N2C(=O)Nc1ccc(Cl)cc1 (centres undefined),x,-1.1,x,5.0,x,x,x,x
COc1ccccc1Cc1c(-c2ccco2)nc2c(C)cc(Br)cn12,x,24.6*,x,x,x,x,1.4,-5.3
O=C(NC1CCN(S(=O)(=O)c2ccc(F)cc2)CC1)c1cccc(F)c1,x,1.9,-5.6,-2.9,x,-2.8,x,x
COc1ccc(N2CCN(CC(=O)Nc3ccc(C)cc3Br)CC2)cc1,x,25.8*,x,-8.1,x,x,-6.9,-6.6
Cc1ccc2[nH]c(=O)c(COC(=O)c3cccs3)cc2c1,-11.5,-5.9,0.1,4.4,45.6,-2.4,x,x
COC(C/C=C\C(=O)[C@@H](C)OCc1ccccc1)OC,x,x,-0.6,x,x,-0.7,x,x
SMILES,TLR4 MyD88 comp,NOD2-RIPK2 inh,XBP1 UPR activ,TLR9-MyD88 inh,CHOP inh,UPR CHOP act,NOD2-RIPK2 conf,BLA counter
O=[N+]([O-])c1cc(S(=O)(=O)N2CCCCCC2)ccc1F,12.3,29.7*,x,18.4,2.5,x,54.0*,4.3
N#CC(=C1C=CC(=NO)C(Cl)=C1)c1ccccc1,x,32.4*,x,x,x,x,39.4*,14.5*
CC(CCc1ccccc1)NC(=O)c1ccc(NC(=O)c2cccc(Br)c2)cc1 (centres undefined),-18.8,3.5,5.0,4.3,32.1,2.5,x,x
CCc1ccc([C@@H]2C[C@H]3CN(Cc4ccccc4OC)C(=O)[C@]34CCCN24)cc1,3.7,-6.6,2.2,-1.7,27.7,-0.3,x,x
N#Cc1c(-c2ccccc2)nc(-c2ccccc2)nc1N1CCOCC1,6.0,-24.5,8.9,-2.9,1.4,-1.8,x,x
CSCCC(c1nc2ccccc2[nH]1)n1c(=O)c(-c2cc3ccccc3[nH]2)nc2ccccc21 (centres undefined),x,40.0*,x,x,x,x,34.6*,59.4*
O=C(N/N=C/c1[nH]c2ccccc2c1Cl)c1cccc(Br)c1,x,24.2*,0.6,x,-33.8,2.4,11.5,31.4*
CCOC(=O)c1c(N2C(=O)C3C4C=CC(O4)C3C2=O)sc2c1CCCC2 (centres undefined),1.7,22.2*,-2.7,-1.6,-6.7,-0.9,4.4,0.5
Cc1cccc(C)c1NC(=O)C(c1ccccc1)n1c(=O)c(-c2cc3ccccc3[nH]2)nc2ccccc21 (centres undefined),x,46.6*,x,x,x,x,45.3*,67.7*
COc1ccc(S(=O)(=O)N2CCN(S(=O)(=O)c3ccc4c(c3)OCCO4)CC2)cc1C,2.9,-12.7,-1.9,-6.5,17.6,1.4,x,x
O=C(NCc1ccccc1)C(CCc1ccccc1)n1c(=O)c(-c2cc3ccccc3[nH]2)nc2ccccc21 (centres undefined),x,50.1*,x,x,x,x,46.4*,68.8*
COC(=O)c1cc(C(=O)OC)n(Cc2ccc(F)cc2)c1C,1.9,3.4,-2.2,0.4,-18.4,0.0,x,x
CCOC(=O)C1=C(C)N=c2s/c(=C\c3ccc(C(=O)O)cc3)c(=O)n2C1c1ccc(F)cc1 (centres undefined),x,-0.8,7.5,-1.6,x,0.0,x,x
COc1ccc(Nc2nnc(SCC(=O)N3CC(=O)Nc4ccccc43)s2)cc1,3.0,26.6*,-1.7,-1.4,10.4,0.2,3.5,-7.6
Cc1ccc2c(c1)C(=O)C(=O)N2Cc1ccc(F)cc1,x,14.8,7.4,0.0,x,0.8,x,x
